In ChEMBL document CHEMBL3286193, “Discovery of a series of 2,5-diaminopyrimidine covalent irreversible inhibitors of Bruton's tyrosine kinase with in vivo antitumor activity” (J Med Chem, 2014):
Converted amounts (≈) assume the structure as drawn. The source made the active and inactive calls. The calls are words filed in the database; no cut-off is given here.

Columns and labels:
[1] = biological target: Mitogen-activated protein kinase 14 (Homo sapiens) (UniProt Q16539); experiment: Inhibition of P38-alpha MAPK (unknown origin) at 0.5 uM by [33P]-ATP filter binding assay
In short: (§1)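 Kinase panel of 18 enzymes; inhibition tested at 0.5 μM. Values are means of duplicates.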

Homo sapiens = species: Homo sapiens; experiment: Inhibition of VEGFR (unknown origin) at 0.5 uM by [33P]-ATP filter binding assay; in short: as §1
[2] = biological target: Tyrosine-protein kinase Blk (Homo sapiens, UniProt P51451); experiment: Inhibition of Blk (unknown origin) after 1 hr by HTRF assay
In short: (§2)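 Recombinant kinases tested by HTRF KinEase protocol. Enzyme preincubated with inhibitor for a fixed 10 min. IC50 values are means of duplicates.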

[3] = biological target: Epidermal growth factor receptor (Homo sapiens, UniProt P00533); experiment: Inhibition of EGFR (unknown origin) after 1 hr by HTRF assay
In short: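 Commercial recombinant kinase, assayed in the HTRF KinEase format following the kit protocol. Enzyme and inhibitor were preincubated for a fixed 10 min before the reaction.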

[4] = biological target: Tyrosine-protein kinase ITK/TSK (Homo sapiens, UniProt Q08881); experiment: Inhibition of Itk (unknown origin) after 1 hr by HTRF assay; in short: as §2
[5] = biological target: Tyrosine-protein kinase JAK3 (Homo sapiens, UniProt P52333); experiment: Inhibition of Jak3 (unknown origin) after 1 hr by HTRF assay; in short: as §2
[6] = biological target: Tyrosine-protein kinase Tec (Homo sapiens, UniProt P42680); experiment: Inhibition of Tec (unknown origin) after 1 hr by HTRF assay; in short: as §2
[7] = biological target: T1, Tyrosine-protein kinase BTK (Homo sapiens, UniProt Q06187); experiment: Binding affinity to Btk kinase domain (387 to 659) (unknown origin) assessed as compound-protein covalent adduct formation at 1:3 protein to compound molar ratio at 4 degC after 1 hr by LC-MS analysis
In short: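 Btk kinase domain (residues 387−659, MW 32136) incubated with 3 equiv of compound at 4 °C for 1 h. Mass spectrometry of the intact protein checked for mass peak shift consistent with 1-to-1 protein−compound adducts.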

[8] = biological target: T1, Tyrosine-protein kinase BTK; experiment: Irreversible inhibition of Btk phosphorylation at Tyr551 in human Ramos cells at 1 uM incubated for 1 hr followed by compound washout with fresh media measured after 2 hrs by Western blot analysis; format: cell-based
In short: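 Ramos cells (5 × 10⁵) seeded overnight, treated with compound 1 h, then washed out with fresh media for 2 h. Cells stimulated with goat anti-human IgM for 3−5 min, lysed by boiling in SDS buffer, and Btk Tyr551 phosphorylation assessed by Western blot.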

JVM-3 = experiment: Cytotoxicity against human JVM-3 cells assessed as growth inhibition at 1 to 10 uM after 72 hrs by CellTiter-Glo luminescent cell viability assay; format: functional, cell-based
RL = experiment: Cytotoxicity against human RL cells assessed as growth inhibition at 1 to 10 uM after 72 hrs by CellTiter-Glo luminescent cell viability assay; format: functional, cell-based
SU-DHL10 = experiment: Cytotoxicity against human SU-DHL10 cells assessed as growth inhibition at 1 to 10 uM after 72 hrs by CellTiter-Glo luminescent cell viability assay; format: functional, cell-based
WSU-DLCL2 = experiment: Cytotoxicity against human WSU-DLCL2 cells assessed as growth inhibition at 1 to 10 uM after 72 hrs by CellTiter-Glo luminescent cell viability assay; format: functional, cell-based
[9] = Cytotoxicity against human DOHH2 cells assessed as growth inhibition after 72 hrs by CellTiter-Glo luminescent cell viability assay; format: functional, DOHH-2; conditions: Homo sapiens, DOHH-2, 72 h
In short: (§3)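 Lymphoma cells seeded at 5000 cells/well, incubated 24 h, then exposed to compounds for 72 h. Viability read by CellTiter-Glo luminescence. GI50 from dose−response curves, mean of two or three independent experiments in triplicate.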

[10] = Cytotoxicity against human Pfeiffer cells assessed as growth inhibition after 72 hrs by CellTiter-Glo luminescent cell viability assay; format: functional; conditions: Homo sapiens, Pfeiffer, 72 h; in short: as §3
[11] = Cytotoxicity against human SU-DHL6 cells assessed as growth inhibition after 72 hrs by CellTiter-Glo luminescent cell viability assay; format: functional, SU-DHL-6; conditions: Homo sapiens, SU-DHL-6, 72 h; in short: as §3
[12] = Solubility of the compound in FaSSIF; format: ADME
[13] = Clearance in mouse liver microsomes by LC-MS/MS analysis; format: ADME; conditions: read-out: CLH
In short: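 Liver microsomes incubated with compound and NADPH at 37 °C. Samples taken at several time points, centrifuged, and supernatants analyzed by LC−MS/MS. t1/2 and CL calculated by first-order kinetics. Testosterone, propranolol and clozapine served as positive controls.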

[14] = Volume of distribution at steady state in ICR mouse at 1 mg/kg, iv by LC-MS analysis; format: ADME, organism-based; design: dose 1 mg/kg, route intravenous; conditions: in vivo, read-out: Vdss
In short: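 ICR mice (n = 3) given a single intravenous injection at 1 mg/kg. Blood sampled at various time points and analyzed by LC−MS to derive t1/2, CL and Vss.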

[15] = Plasma concentration in CB17 SCID mouse xenografted with human DOHH2 cells at 10 mg/kg, iv qd administered for 14 days measured at 2 hrs post last dose; format: ADME, organism-based, DOHH-2; design: dose 10 mg/kg, route intravenous
In short: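 Female CB17/SCID mice were given 5 × 10⁶ DoHH2 cells subcutaneously. When tumours averaged ~167 mm³, mice were randomised into four groups (n = 6/group). Dosing was by tail-vein injection once daily for 14 consecutive days. Plasma compound levels were determined at 2 and 24 h after the final dose.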

[16] = Plasma concentration in CB17 SCID mouse xenografted with human DOHH2 cells at 20 mg/kg, iv qd administered for 14 days measured at 2 hrs post last dose; format: ADME, organism-based, DOHH-2; design: dose 20 mg/kg, route intravenous
In short: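 Same DoHH2 xenograft study in female CB17/SCID mice, tail-vein dosing once daily for 14 days. Plasma compound concentrations determined at 2 and 24 h after the last administration.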

[17] = Antitumor activity against human DOHH2 cells xenografted in CB17 SCID mouse assessed as tumor growth inhibition at 20 mg/kg, iv qd administered for 14 days measured over 14 days of compound treatment relative to vehicle-treated control; conditions: DOHH-2, iv, 336 h, read-out: TGI
Mus musculus = experiment: Toxicity in CB17 SCID mouse xenografted with human DOHH2 cells assessed as body weight fluctuations at 10 mg/kg, iv qd administered for 14 days measured over 14 days of compound treatment; format: organism-based, DOHH-2; design: dose 10 mg/kg, route intravenous; conditions: in vivo, 336 h
In short: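 Female CB17/SCID mice carried subcutaneous DoHH2 xenografts (5 × 10⁶ cells injected), randomised at ~167 mm³ mean tumour volume into four groups (n = 6/group). Compound was given intravenously via the tail vein once daily for 14 consecutive days. Body weights were tracked over time throughout the study.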

DOHH-2 = experiment: Antitumor activity against human DOHH2 cells xenografted in iv dosed CB17 SCID mouse assessed as tumor growth inhibition administered as qd for 14 days measured over 14 days of compound treatment; format: functional, organism-based
[18] = biological target: Tyrosine-protein kinase CSK (Homo sapiens) (UniProt P41240); experiment: Inhibition of CSK (unknown origin) at 0.5 uM by [33P]-ATP filter binding assay; in short: as §1
[19] = biological target: Cytoplasmic tyrosine-protein kinase BMX (Homo sapiens, UniProt P51813); experiment: Inhibition of Bmx (unknown origin) after 1 hr by HTRF assay; in short: as §2
[20] = biological target: Receptor tyrosine-protein kinase erbB-4 (Homo sapiens, UniProt Q15303); experiment: Inhibition of HER4 (unknown origin) at 0.5 uM by [33P]-ATP filter binding assay; in short: as §1

T1 sequence (Q06187 whole entry, the tested form may be a part): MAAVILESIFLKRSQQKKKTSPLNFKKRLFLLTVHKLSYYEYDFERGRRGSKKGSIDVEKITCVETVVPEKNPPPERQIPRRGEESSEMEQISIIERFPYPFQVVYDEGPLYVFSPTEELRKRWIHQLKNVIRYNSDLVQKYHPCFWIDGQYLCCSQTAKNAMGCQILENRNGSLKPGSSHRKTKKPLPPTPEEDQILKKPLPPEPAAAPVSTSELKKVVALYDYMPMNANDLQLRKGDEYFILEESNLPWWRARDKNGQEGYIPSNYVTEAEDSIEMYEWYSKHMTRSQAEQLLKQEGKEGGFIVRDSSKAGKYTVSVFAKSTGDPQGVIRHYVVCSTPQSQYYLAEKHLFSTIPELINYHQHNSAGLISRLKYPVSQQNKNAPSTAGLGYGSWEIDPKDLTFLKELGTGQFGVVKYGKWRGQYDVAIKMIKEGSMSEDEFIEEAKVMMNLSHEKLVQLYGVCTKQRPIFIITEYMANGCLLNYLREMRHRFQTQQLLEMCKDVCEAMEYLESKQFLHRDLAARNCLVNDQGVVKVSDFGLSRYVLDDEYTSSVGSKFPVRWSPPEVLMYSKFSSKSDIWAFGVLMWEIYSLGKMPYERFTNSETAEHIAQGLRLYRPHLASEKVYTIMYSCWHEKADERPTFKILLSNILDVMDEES
Chain of Mitogen-activated protein kinase 14 (Homo sapiens) (Q16539 whole entry): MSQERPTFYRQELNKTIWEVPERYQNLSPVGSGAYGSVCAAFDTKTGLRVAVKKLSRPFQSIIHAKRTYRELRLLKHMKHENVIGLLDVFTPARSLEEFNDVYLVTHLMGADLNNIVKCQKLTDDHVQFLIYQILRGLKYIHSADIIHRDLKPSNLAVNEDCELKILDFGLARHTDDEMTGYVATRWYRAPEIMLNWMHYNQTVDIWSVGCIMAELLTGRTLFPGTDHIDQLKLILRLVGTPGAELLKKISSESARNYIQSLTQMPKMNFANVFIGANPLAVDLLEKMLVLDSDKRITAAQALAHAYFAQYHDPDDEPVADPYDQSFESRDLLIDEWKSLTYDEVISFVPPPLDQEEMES
Chain of Tyrosine-protein kinase Blk (P51451 whole entry): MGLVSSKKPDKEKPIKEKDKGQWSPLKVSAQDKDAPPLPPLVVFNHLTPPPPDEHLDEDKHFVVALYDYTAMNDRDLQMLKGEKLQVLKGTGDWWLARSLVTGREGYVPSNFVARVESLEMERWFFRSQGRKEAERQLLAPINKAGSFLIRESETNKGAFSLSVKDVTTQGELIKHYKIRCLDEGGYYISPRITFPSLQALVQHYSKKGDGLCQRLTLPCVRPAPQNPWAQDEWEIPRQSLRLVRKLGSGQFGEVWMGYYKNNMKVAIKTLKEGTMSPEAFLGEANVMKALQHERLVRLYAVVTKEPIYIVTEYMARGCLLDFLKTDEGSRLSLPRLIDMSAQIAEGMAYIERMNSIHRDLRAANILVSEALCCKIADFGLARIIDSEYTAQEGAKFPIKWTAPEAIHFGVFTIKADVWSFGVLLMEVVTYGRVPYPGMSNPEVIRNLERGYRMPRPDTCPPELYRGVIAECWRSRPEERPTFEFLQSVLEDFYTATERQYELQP
Chain of Epidermal growth factor receptor (P00533 whole entry): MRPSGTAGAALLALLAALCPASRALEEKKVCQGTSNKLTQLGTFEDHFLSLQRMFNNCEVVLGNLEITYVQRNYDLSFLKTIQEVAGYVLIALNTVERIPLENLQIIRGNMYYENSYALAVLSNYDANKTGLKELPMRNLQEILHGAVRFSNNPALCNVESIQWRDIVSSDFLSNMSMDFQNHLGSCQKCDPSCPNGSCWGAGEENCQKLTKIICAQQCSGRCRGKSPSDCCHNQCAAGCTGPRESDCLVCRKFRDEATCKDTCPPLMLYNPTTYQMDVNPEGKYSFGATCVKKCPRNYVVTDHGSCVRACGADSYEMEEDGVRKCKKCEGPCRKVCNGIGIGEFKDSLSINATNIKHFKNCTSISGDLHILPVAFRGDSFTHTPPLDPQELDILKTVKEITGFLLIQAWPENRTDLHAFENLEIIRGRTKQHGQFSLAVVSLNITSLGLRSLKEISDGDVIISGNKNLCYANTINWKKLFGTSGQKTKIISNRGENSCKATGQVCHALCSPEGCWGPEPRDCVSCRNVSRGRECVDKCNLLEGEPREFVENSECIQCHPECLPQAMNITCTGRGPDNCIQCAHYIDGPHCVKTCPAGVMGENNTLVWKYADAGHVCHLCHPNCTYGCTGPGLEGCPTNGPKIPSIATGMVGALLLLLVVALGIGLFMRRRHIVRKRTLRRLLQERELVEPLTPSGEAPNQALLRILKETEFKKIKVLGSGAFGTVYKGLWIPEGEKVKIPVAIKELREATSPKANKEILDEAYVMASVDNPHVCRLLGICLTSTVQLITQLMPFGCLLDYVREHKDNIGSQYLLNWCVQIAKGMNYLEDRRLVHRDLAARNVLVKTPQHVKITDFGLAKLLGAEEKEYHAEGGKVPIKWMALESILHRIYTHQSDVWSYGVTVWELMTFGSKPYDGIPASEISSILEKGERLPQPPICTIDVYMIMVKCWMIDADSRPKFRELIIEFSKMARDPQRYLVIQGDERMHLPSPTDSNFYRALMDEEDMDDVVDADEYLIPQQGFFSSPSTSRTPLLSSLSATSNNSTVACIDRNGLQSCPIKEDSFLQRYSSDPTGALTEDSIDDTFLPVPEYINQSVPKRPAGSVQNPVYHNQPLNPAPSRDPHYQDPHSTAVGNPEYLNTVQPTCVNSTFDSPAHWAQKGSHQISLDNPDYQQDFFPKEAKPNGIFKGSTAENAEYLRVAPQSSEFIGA
Chain of Cytoplasmic tyrosine-protein kinase BMX (P51813 whole entry): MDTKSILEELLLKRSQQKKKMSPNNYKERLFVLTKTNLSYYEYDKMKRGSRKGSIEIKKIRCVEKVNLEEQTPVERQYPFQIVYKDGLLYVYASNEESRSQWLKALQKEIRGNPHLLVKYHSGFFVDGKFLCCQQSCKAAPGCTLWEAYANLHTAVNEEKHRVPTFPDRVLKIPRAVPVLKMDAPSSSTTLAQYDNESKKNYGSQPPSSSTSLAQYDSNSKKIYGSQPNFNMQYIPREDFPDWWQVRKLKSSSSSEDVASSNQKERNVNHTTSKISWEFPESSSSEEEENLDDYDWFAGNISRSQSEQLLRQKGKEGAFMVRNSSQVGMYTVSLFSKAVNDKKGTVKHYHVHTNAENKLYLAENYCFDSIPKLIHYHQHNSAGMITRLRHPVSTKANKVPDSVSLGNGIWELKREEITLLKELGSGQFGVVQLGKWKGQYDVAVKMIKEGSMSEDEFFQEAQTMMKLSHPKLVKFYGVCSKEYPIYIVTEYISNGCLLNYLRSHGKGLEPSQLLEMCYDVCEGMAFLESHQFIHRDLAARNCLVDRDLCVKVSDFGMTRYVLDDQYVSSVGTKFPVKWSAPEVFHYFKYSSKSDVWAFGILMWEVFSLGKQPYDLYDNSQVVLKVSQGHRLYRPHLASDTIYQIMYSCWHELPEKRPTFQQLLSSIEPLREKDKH
Chain of Tyrosine-protein kinase Tec (P42680 whole entry, the tested form may be a part): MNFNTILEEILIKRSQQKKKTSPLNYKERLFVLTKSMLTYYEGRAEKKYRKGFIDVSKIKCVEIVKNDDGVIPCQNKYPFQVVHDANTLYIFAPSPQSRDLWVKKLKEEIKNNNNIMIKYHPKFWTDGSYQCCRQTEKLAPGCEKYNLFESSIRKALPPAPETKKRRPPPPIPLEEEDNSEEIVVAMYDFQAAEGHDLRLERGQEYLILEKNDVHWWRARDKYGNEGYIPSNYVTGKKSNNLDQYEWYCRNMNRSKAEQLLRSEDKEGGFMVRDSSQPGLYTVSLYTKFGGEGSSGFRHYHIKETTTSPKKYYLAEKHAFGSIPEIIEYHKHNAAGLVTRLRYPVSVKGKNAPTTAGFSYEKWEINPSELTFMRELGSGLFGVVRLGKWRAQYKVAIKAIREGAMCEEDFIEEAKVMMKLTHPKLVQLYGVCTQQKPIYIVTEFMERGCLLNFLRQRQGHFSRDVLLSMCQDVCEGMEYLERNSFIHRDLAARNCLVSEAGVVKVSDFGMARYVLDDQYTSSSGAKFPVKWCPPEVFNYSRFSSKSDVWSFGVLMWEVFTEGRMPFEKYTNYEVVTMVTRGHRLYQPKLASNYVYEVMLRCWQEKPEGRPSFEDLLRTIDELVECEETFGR
Chain of Tyrosine-protein kinase CSK (Homo sapiens) (P41240 2-450 limits assumed): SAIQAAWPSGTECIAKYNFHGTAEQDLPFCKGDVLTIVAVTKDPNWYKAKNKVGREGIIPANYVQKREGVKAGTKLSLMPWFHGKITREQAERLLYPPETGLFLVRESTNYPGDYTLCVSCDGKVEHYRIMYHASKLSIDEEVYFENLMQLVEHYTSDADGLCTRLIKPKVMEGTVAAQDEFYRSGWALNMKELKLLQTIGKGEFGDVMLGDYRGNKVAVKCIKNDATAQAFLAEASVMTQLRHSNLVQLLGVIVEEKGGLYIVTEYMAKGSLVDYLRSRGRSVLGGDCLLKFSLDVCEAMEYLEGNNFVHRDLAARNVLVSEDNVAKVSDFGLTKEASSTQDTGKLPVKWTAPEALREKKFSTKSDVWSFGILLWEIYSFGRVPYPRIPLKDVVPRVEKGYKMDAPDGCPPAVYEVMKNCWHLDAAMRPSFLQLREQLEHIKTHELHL

For `C=CC(=O)Nc1cccc(Nc2ncc(NC(=O)c3cc(NC(=O)c4cccc(C(F)(F)F)c4)ccc3C)cn2)c1`, the inhibition [1] was “Active”, the inhibition (Homo sapiens) was “Active” and the IC50 [2] was 2.7 nM. The IC50 [3] was 11 nM, the IC50 [4] was > 30000 nM and the IC50 [5] was 2680 nM. The IC50 [6] was 8.2 nM, the Activity [7] was “Active” and the inhibition [8] was “Active”. The “growth inhibition (GI)” value (JVM-3) was “Active”, the “growth inhibition (GI)” value (RL) was “Active” and the “growth inhibition (GI)” value (SU-DHL10) was “Active”. For the same molecule, the “growth inhibition (GI)” value (WSU-DLCL2) was “Active”, the GI50 [9] was 73 nM and the GI50 [10] was 8 nM. It also gave a GI50 [11] of 38 nM, a solubility [12] of 7.02 µM (≈ 3.93 µg/mL) and a microsomal CLint [13] of 25.7 µL/min/mg. It also gave a Vd [14] of 0.2 L/kg, a concentration at 2 h [15] of 378 ng/mL and a concentration at 2 h [16] of 2100 ng/mL. For the same molecule, the inhibition in vivo at 20 mg/kg [17] was 66%, the Activity (Mus musculus) was “Non-toxic” and the “growth inhibition (GI)” value (DOHH-2) was “Dose-dependent effect”. The inhibition [18] was “Active”, the IC50 [19] was 1.9 nM and the inhibition [20] was “Active”.
